From ChEMBL document CHEMBL2062506, “Synthesis, characterization and structure optimization of a series of thiazolidinone derivatives as Entamoeba histolytica inhibitors” (Eur J Med Chem, 2012)
pIC50: −log10 of the molar value.

How the values were obtained:
[1] = Octanol-water partition coefficient, log P of the compound; assay type: physicochemical
Entamoeba histolytica = test: Antiamoebic activity against Entamoeba histolytica HM-1:IMSS after 72 hrs by microdilution method
HepG2 = test: Cytotoxicity against human HepG2 cells after 48 hrs by MTT assay; assay type: cell-based; settings: for pIC50: Homo sapiens, HepG2, 48 h; for inhibition (INH): human, hepg2, 48 h
In short: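 HepG2 cells grown in DMEM with 10% heat-inactivated FBS and antibiotics at 37 °C, 5% CO2. Cells seeded at 1.2 × 10^4/well and grown 48 h, then exposed 48 h to 3.13–100 µM compound (DMSO stock diluted in medium). MTT (5 mg/mL) added for 4 h, formazan dissolved in DMSO, A570 read against 655 nm reference. Viability expressed relative to untreated cells; triplicate, repeated thrice.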

| SMILES | logP [1] | pIC50 (Entamoeba histolytica) | pIC50 (HepG2) | inhibition (INH) (HepG2) |
| --- | --- | --- | --- | --- |
| CC(C)CN1C(=O)/C(=C/c2ccc(O)cc2)S/C1=N\c1ccccc1 | 5.08 | 5.61 | – | – |
| COc1ccc(/C=C2\S/C(=N\c3ccccc3)N(CC(C)C)C2=O)cc1 | 5.22 | 5.57 | – | – |
| Cc1ccc(/C=C2\S/C(=N\c3ccccc3)N(CC(C)C)C2=O)cc1 | 5.89 | 5.49 | – | – |
| CC(C)CN1C(=O)/C(=C/c2ccccc2O)S/C1=N\c1ccccc1 | 5.08 | 5.69 | – | – |
| CC(C)CN1C(=O)/C(=C/c2ccc3c(c2)OCO3)S/C1=N\c1ccccc1 | 5 | 4.78 | – | – |
| COc1ccc(OC)c(/C=C2\S/C(=N\c3ccccc3)N(CC(C)C)C2=O)c1 | 5.06 | 5.71 | – | – |
| CCc1ccc(/C=C2\S/C(=N\c3ccccc3)N(CC(C)C)C2=O)cc1 | 6.34 | 6.02 | 4.07 | Dose-dependent effect |
| CC(C)CN1C(=O)/C(=C/c2ccc(Cl)cc2)S/C1=N\c1ccccc1 | 5.98 | 5.72 | – | – |
| CC(C)CN1C(=O)/C(=C/c2ccccc2C(F)(F)F)S/C1=N\c1ccccc1 | 6.26 | 5.43 | – | – |
| Cc1ncc([N+](=O)[O-])n1CCO [METRONIDAZOLE] | – | 5.79 | < 4.00 | Dose-dependent effect |

Stronger by pIC50 (Entamoeba histolytica), values ahead:

| logP [1] | pIC50 (Entamoeba histolytica) | SMILES | pIC50 (HepG2) | inhibition (INH) (HepG2) |
| --- | --- | --- | --- | --- |
| 5.06 | 6.36 | COc1ccc(/C=C2\S/C(=N\c3ccccc3)N(CC(C)C)C2=O)cc1OC | < 4.00 | Dose-dependent effect |
| 4.4 | 6.22 | CC(C)CN1C(=O)/C(=C/c2ccccn2)S/C1=N\c1ccccc1 | < 4.00 | Dose-dependent effect |
| 5.81 | 6.96 | Cc1ccsc1/C=C1\S/C(=N\c2ccccc2)N(CC(C)C)C1=O | 4.05 | Dose-dependent effect |
| 4.92 | 6.19 | COc1cc(/C=C2\S/C(=N\c3ccccc3)N(CC(C)C)C2=O)ccc1O | 4.05 | Dose-dependent effect |
| 5.98 | 6.18 | CC(C)CN1C(=O)/C(=C/c2cccc(Cl)c2)S/C1=N\c1ccccc1 | 4.06 | Dose-dependent effect |
| 5.49 | 6.76 | CC(C)CN1C(=O)/C(=C/c2ccc(N(C)C)cc2)S/C1=N\c1ccccc1 | < 4.00 | Dose-dependent effect |
| 5.32 | 6.86 | CC(C)CN1C(=O)/C(=C/c2ccc([N+](=O)[O-])cc2)S/C1=N\c1ccccc1 | < 4.00 | Dose-dependent effect |
